High-throughput results: PubChem BioAssay, The Scripps Research Institute Molecular Screening Center
Rows were chosen to be rich in hits. Some 2% of all compounds tested hit in one or more screens of this group.
ARFGAP1 inhibitor: rat ARFGAP1 inhibition; Arfgap1-stimulated ARF1 GTP hydrolysis, GDP FP detection; inhibition, % at 16.5 µM; 360,000 compounds, 0.26% hits; AID 651572;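 active = inhibition above a per-plate limit, mean inhibition of low control wells plus 3 SD, cut at about 25% in these data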;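 note: 0% = DMSO wells with enzyme and 100% = wells lacking Arfgap1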
Target sequence (Q62848 1-136 limits assumed): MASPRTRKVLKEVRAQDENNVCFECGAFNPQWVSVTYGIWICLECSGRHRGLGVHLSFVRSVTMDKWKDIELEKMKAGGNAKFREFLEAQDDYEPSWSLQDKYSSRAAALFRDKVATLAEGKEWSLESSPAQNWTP
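Assay system: purified rat His6-Arfgap1 residues 1-136 (GAP domain); Reagent: human Δ17 ARF1 bound to GTP; Dosing: 16.5 µM single point, 1.26% DMSO; Times: GTP hydrolysis reaction 2 h at 25 °C; Signal: FP, GDP Alexa 633 tracer displaced from anti-GDP antibody, 620/688 nm; Measure: % inhibition from polarization.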
TCR CD3 inh: human TCR-CD3 binding inhibition; TAMRA-labeled TCR probe fluorescence, biochemical; 360,000 compounds, 0.37% hits; inhibition, % at 9.4 µM; in the data active = inhibition above about 19%;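 note: recombinant mutant TCR 2C K166C tagged with TAMRA read by polarization; 0% = receptor in buffer alone and 100% = receptor with positive control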
LEDGF integ inh: blocks HIV-1 LEDGF/p75-dependent DNA integration | TR-FRET IN-LEDGF/p75 DNA integration, Eu/Cy5 | inhibition, % at 3.7 µM | 370,000 compounds, 0.64% hits | AID 743269;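 active = inhibition above the screen-wide mean plus 3 SD, cut at about 13% in these data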;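 note: signal is the Cy5 over europium emission ratio at 671 and 618 nm; 0% = plate median of compound wells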
UHRF1 binding: blocks human UHRF1 binding to methylated DNA; UHRF1 binding to methylated oligo, TR-FRET; inhibition, % at 4.4 µM; 370,000 compounds, 0.75% hits; in the data active = inhibition above about 21%;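 note: UHRF1 SRA domain binding a hemimethylated CpG hairpin DNA probe; 0% = median of test compound wells and 100% = reference inhibitor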
MBD2 DNA inh: inhibitors of human MBD2 binding to methylated oligonucleotide | Q9UBB5 | inhibition, % at 4.4 µM | 370,000 compounds, 0.31% hits | TR-FRET | AID 686964; in the data active = inhibition above about 13%
ASAP1 inh: ASAP1 ArfGAP inhibition | ASAP1-stimulated ARF1 GTP hydrolysis, GDP FP detection | inhibition, % at 16.5 µM | 360,000 compounds, 0.19% hits | AID 624377; in the data active = inhibition above about 25%;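 note: 0% = vehicle with enzyme and substrate and 100% = no enzyme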
Target sequence (Q9ULH1 325-724 limits assumed): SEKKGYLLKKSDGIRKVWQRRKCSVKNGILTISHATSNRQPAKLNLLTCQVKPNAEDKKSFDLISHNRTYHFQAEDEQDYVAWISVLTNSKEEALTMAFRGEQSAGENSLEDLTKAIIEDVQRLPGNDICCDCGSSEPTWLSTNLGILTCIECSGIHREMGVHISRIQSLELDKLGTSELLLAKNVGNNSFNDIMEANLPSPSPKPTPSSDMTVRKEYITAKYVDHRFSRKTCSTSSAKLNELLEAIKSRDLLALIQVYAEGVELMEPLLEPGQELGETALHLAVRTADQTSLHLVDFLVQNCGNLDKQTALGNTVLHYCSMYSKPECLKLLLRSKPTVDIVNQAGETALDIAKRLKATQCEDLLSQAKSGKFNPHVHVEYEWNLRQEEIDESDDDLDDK
Starred values were filed as active, the others as inactive; · = no result given.

SMILES	ARFGAP1 inhibitor	TCR CD3 inh	LEDGF integ inh	UHRF1 binding	MBD2 DNA inh	ASAP1 inh
Cc1cccc(C)c1NC(=O)CN(C1CCCCC1)S(C)(=O)=O	-10.7	6.0	-0.1	27.9*	0.0	-13.0
CC(C)C(=O)OCCCN1CCC2(CCC(c3ccccc3)CC2)C1=O (configuration not stated)	·	·	0.1	-1.7	-9.1	·
CCSc1nnc(CNc2ccc(C)cc2)n1C	22.9	-4.5	-0.4	23.6*	10.6	13.0
NS(=O)(=O)c1ccc(N/C=C\C(=O)c2ccc3ccccc3c2)cc1	5.4	0.5	8.5	21.9*	9.1	5.4
O=C(O)Cc1sc(N/N=C\c2ccccc2)nc1-c1ccccc1	-0.3	-4.7	24.7*	-5.2	2.0	4.8
COc1ccc(Cl)cc1NC(=O)Cn1c(=O)n2nc(C)nc2c2ccccc21	-6.0	1.3	-1.5	70.0*	3.0	6.1
COc1cc(/C=N/NC(=O)c2nnn(-c3nonc3N)c2C(C)C)ccc1OCc1ccc(F)cc1	-4.3	6.4	2.8	20.7*	10.1	2.0
OC(c1ccccc1)C1(c2ccccc2)CCN(Cc2ccccc2)CC1 (configuration not stated)	-1.9	1.4	0.3	-1.4	0.0	-6.9
Cc1cc(C)n2nc(C(=O)Nc3ccn(Cc4ccccc4C)n3)cc2n1	2.6	1.4	1.6	22.9*	-2.5	1.2
O=C(N/N=C/C1CC=CCC1)c1ccccc1O (configuration not stated)	1.4	10.7	-1.0	1.2	-1.8	0.4
N#CC1=C(N)n2c(s/c(=C\c3cccs3)c2=O)=C(C#N)C1c1cccs1 (configuration not stated)	3.8	-2.3	11.3	8.8	8.7	9.3
CC1CN(Cc2cc(=O)n3ccsc3n2)CC(C)O1 (configuration not stated)	4.5	0.2	3.5	21.2*	10.8	-13.7
COCCn1c(CCC(=O)O)ccc1-c1cccs1	6.8	6.0	3.4	-0.2	0.2	-1.2
CC1CCN(C(=S)NC(=O)c2ccccc2)CC1	8.6	3.1	-0.7	37.6*	-3.6	5.9
O=C(Cn1cc(COc2c(F)c(F)c(Br)c(F)c2F)nn1)c1ccc(O)cc1	-6.1	-7.9	-2.7	3.7	-2.0	14.5
COc1ccc(C(C)=O)c2c1OCCO2	7.3	6.7	-1.1	53.6*	-0.3	0.1
COc1ccc(S(=O)(=O)c2c(N)n(Cc3ccco3)c3nc4ccccc4nc23)cc1	17.0	-6.7	14.6*	-0.4	1.9	11.3
O=C(Cn1c(=O)[nH]c2sc3c(c2c1=O)CCCC3)NCC1CCCO1 (configuration not stated)	-1.1	2.2	-0.4	2.8	1.7	4.9
C[C@@H]1CCCCO[C@@H](CN(C)CC2CCCCC2)[C@@H](C)CN([C@H](C)CO)C(=O)c2cc(NC(=O)Nc3ccc4c(c3)OCO4)ccc2O1	-17.4	3.1	-5.9	1.7	1.2	5.6
CCCCN1C(=O)C(CC(=O)NCc2ccco2)CC(C(=O)N2CCCCCC2)=C1C (configuration not stated)	16.2	-2.0	-1.9	-1.0	-2.5	2.9
COc1ccc(OC)c(/C=C/C(=O)N2CCCc3ccccc32)c1	-9.1	3.6	0.0	2.0	-1.3	0.1
CC(=O)NC1=NC(=O)/C(=C/c2cc(C)n(-c3ccc(NC(C)=O)cc3)c2C)S1	3.0	0.5	-6.0	-7.3	-5.6	7.0
COCc1cc(N2CCCC2)nc(-c2ccccc2)n1	-9.8	5.7	0.2	-0.8	-4.9	-3.5
O=C(CSc1n[nH]c(-c2ccncc2)n1)Nc1ccc(Cl)c(Cl)c1	7.5	-0.2	-1.9	-2.7	6.2	3.8
Cc1cc(NC(=O)CSc2nc(CC(C)(C)C)nc3c2c(=O)n(C)c(=O)n3C)no1	-4.9	-0.4	2.1	21.7*	2.9	3.5
SMILES	ARFGAP1 inhibitor	TCR CD3 inh	LEDGF integ inh	UHRF1 binding	MBD2 DNA inh	ASAP1 inh
O=C(CCl)N1c2ccccc2Oc2ccc3ccccc3c21	1.9	22.3*	6.0	-11.7	-13.0	-8.8
CCCC(CNC(C)=O)(C1=CCCCC1)c1ccccc1 (configuration not stated)	-0.2	3.2	0.5	-1.4	4.5	-9.3
CCc1ccccc1NC(=O)CCc1c(C)nc(SC)nc1C	-10.5	4.0	1.1	-1.5	0.0	-0.4
CC(C)c1ccc(S(=O)(=O)N2CCN(CCC(=O)Nc3ccc(N(C)C)cc3)CC2)cc1	4.2	1.1	6.0	23.0*	15.2*	6.5
O=C(O)c1ccc2c(c1)C(=O)N(c1ccc([N+](=O)[O-])cn1)C2=O	-6.7	2.9	0.6	-2.5	-0.3	1.0
COc1ccc(/C(C)=N/NC(=O)c2nnn(-c3nonc3N)c2CN(C)c2ccccc2)cc1	4.9	4.6	3.9	2.3	-5.1	6.3
CCOC(=O)COc1ccc(S(=O)(=O)N2CCN(c3ccc(OC)cc3)CC2)cc1	-5.0	-5.5	-0.3	36.7*	7.5	9.1
Cc1cc(Br)ccc1NC(=O)C1CSC2(C)CCC(=O)N12 (configuration not stated)	1.5	3.9	-1.1	35.5*	0.2	6.0
CC(=O)OCCn1c([N+](=O)[O-])cnc1C=[N+]([O-])C1CCCCC1	10.0	5.4	3.1	0.9	-3.9	-10.0
O=Cc1cccc(OCc2cn(CC(=O)c3ccc(O)cc3)nn2)c1	-2.1	1.0	3.4	23.9*	12.2	17.6
CCC1(CC)NC(=O)N(CC(=O)OCn2nnc3ccccc3c2=O)C1=O	-1.6	3.3	1.0	21.2*	8.9	2.1
COC(=O)[C@]1(C)CN(C(=O)OC(C)(C)C)C2=C1C(=O)C[C@@](C)(C(=O)OC(C)(C)C)C2	·	·	-3.6	1.0	-3.5	·
NC(=O)C[n+]1cccc(CNC(=O)c2ccc(OC(F)F)cc2)c1	9.3	4.5	-5.3	77.3*	4.5	-1.2
CCOC(=O)C[C@H]1c2ccccc2S(=O)(=O)N1c1cccc(OC)c1	-0.5	-2.8	0.9	-0.8	-4.1	4.8
CCS(=O)(=O)NCC(c1cccnc1)N1CCN(c2ccc(OC)cc2)CC1 (configuration not stated)	-2.4	3.3	0.6	21.9*	2.8	-17.1
Cc1ccc(S(=O)(=O)NCC(=O)NC2CC2)cc1	0.3	6.8	-0.4	2.7	4.5	-2.5
COc1ccc(C(=O)c2cc3c(cc2[N+](=O)[O-])OCCO3)cc1	4.4	3.6	-2.1	-0.8	4.0	6.4
Cc1ccc(C(=O)NNC(=O)C(C)Sc2nc(N)cc(N)n2)cc1 (configuration not stated)	-6.1	0.1	-0.2	20.8*	7.8	1.6
COc1ccc(-c2nc3cc([N+](=O)[O-])ccc3o2)cc1	11.0	1.4	3.2	20.9*	-3.9	10.8
COc1ccc(N(C(=O)c2ccccc2)S(=O)(=O)c2cccs2)cc1	-5.5	-1.8	-2.1	-1.6	-3.6	4.0
CCCN(C(=O)c1cccc(-n2cccc2)c1)c1c(N)n(Cc2ccccc2)c(=O)[nH]c1=O	10.9	15.4	3.0	25.7*	9.7	12.7
O=C(Nc1nc(-c2cc(Cl)sc2Cl)cs1)c1ccc(Br)s1	13.2	0.3	0.6	1.9	20.6*	-16.1
